Laboratory results taken from the RNAGym collection of RNA variant scans (doi:10.1002/anie.201605470).

B1: Osa-1-4 twister ribozyme (parent)
chain: CCGCCUAACACUGCCAAUGCCGGUCCCAAGCCCGGAUAAAAGUGGAGGGGGCGG

Variants of: B1
Test: self-cleavage, relative activity (ratio to wild type); higher = more cleavage; co-transcriptional
In short: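 The 48 positions downstream of the cleavage site in a DNA template for a 54-nucleotide Oryza sativa twister ribozyme carried 97 % wild-type base and 1 % of each other base. After in vitro transcription (2 h, 37 °C) with co-transcriptional self-cleavage, the RNA was reverse-transcribed with a template-switching oligonucleotide, PCR-amplified and deep-sequenced. Relative activity is the fraction cleaved, judged by reads with or without upstream sequence and normalised to wild type.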

Variant | self-cleavage
A39U A7C | 0.04
A39U A7U | 0.08
A39U A7G | 0.2
A40C C27U | 0.03
A40C C27A | 0.05
A40C C27G | 0.02
A40C C21G | 0.02
A40C C21A | 0.07
A40C C21U | 0.09
A40C G51U | 0.06
A40C G51A | 0.06
A40C G51C | 0.04
A40C U18A | 0.07
A40C U18C | 0.08
A40C U18G | 0.09
A40G A46C | 0.06
A40G A46G | 0.05
A40G A46U | 0.08
A40C G22C | 0.02
A40C G22A | 0.09
A40C G22U | 0.07

Variant | self-cleavage
A39G G54A | 0.79
A39G G54U | 0.8
A39G G54C | 0.76
A40C G42C | 0.06
A40C G42U | 0.03
A40C G42A | 0.07
A40C C31G | 0.02
A40C C31A | 0.02
A40C C31U | 0.06
A39G G48C | 0.08
A39G G48U | 0.07
A39G G48A | 0.1
A39U C20G | 0.09
A39U C20A | 0.84
A39U C20U | 0.96
A39U A40C | 0.12
A39U A40G | 0.65
A39U A40U | 0.64
A40C C15A | 0.05
A40C C15U | 0.05
A40C C15G | 0.04

Variant | self-cleavage
A39U G51C | 0.06
A39U G51A | 0.61
A39U G51U | 0.28
A40G C26G | 0.14
A40G C26U | 0.13
A40G C26A | 0.05
A39U U37A | 0.99
A39U U37C | 1
A39U U37G | 1.02
A39U G47C | 0.07
A39U G47U | 0.11
A39U G47A | 0.13
A39U U18G | 0.88
A39U U18A | 0.95
A39U U18C | 0.97
A39U G54U | 0.77
A39U G54A | 0.73
A39U G54C | 0.73
A39G U12C | 0.19
A39G U12A | 0.69
A39G U12G | 0.28

Variant | self-cleavage
A39U | 1
A40C A8C | 0.04
A40C A8G | 0.05
A40C A8U | 0.04
A40C A7U | 0.02
A40C A7G | 0.06
A40C A7C | 0.02
A40C C52G | 0.09
A40C C52A | 0.11
A40C C52U | 0.1
A40C G13A | 0.03
A40C G13C | 0.01
A40C G13U | 0.01
A40C C25U | 0.04
A40C C25G | 0.03
A40C C25A | 0.03
A40C G53U | 0.05
A40C G53A | 0.09
A40C G53C | 0.04
A40G C9A | 0.09
A40G C9G | 0.18
